Experimental data taken from publication PMC2854023 (Journal of biomolecular screening, 2010).
pIC50: −log10 of the molar value. Where two headings read alike, the source gives them in different places.

Tests used:
human PDE7A1 = human PDE7A1 (Homo sapiens, UniProt Q13946); assay: Fission yeast 5FOA growth assay / HTS, PDE7A-expressing strain CHP1189; assay type: cell-based; settings: for average OD600 in PDE7A HTS: 20μM compound, 48 hours growth in 5FOA medium, duplicate; for stimulation of 5FOA-resistant growth, PDE7A-expressing strain: range of concentrations, 48 hours, OD600
human PDE7A1, sequence (Q13946 whole entry): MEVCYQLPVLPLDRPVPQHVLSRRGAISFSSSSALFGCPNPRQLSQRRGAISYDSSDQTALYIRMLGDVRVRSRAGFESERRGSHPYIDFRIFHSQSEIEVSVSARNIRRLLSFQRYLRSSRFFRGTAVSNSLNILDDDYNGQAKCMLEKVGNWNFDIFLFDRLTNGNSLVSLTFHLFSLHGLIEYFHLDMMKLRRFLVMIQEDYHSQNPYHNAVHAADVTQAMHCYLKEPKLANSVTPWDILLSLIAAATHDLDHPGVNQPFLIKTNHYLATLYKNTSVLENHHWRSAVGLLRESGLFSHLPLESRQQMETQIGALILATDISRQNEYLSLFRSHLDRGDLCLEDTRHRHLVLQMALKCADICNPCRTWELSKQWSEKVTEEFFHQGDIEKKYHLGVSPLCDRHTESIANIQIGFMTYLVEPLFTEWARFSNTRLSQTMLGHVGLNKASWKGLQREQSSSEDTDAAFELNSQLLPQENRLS
Outline: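 Fission yeast strain CHP1189 carries human PDE7A in place of cgs2, plus gpa2Δ, pap1Δ and fbp1-ura4/fbp1-lacZ reporters. It was grown to exponential phase in EMM with 2.5 mM cAMP, then resuspended in 5FOA medium at 1 × 10^5 cells/ml. Compounds were mostly at 20μM, in duplicate, with DMSO negative and 5mM cAMP positive controls. Growth was 48 h at 30°C, read as OD600. Per-plate Z scores were combined into a composite Z score.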

PDE7A = PDE7A (Homo sapiens, UniProt Q13946); assay: In vitro PDE enzyme assay; assay type: biochemical
PDE7A, sequence (Q13946 whole entry, species assumed): as the sequence (Q13946 whole entry) above
Outline: (§1)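 Radiometric PDE assay with 25nM initial 3H-cAMP for 15 min, over which the hydrolysis rate was constant. 3H-AMP was separated by Ba(OH)2 precipitation and remaining cAMP counted by scintillation. PDE7A was commercial; PDE7B was a gift. IC50 is the concentration halving the hydrolysis rate relative to vehicle controls. PDE7B Km came from Michaelis-Menten kinetics, analysed by Lineweaver-Burke and Eadie-Hofstee plots.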

PDE7B = PDE7B (Homo sapiens, UniProt Q9NP56); assay: In vitro PDE enzyme assay; assay type: biochemical; settings: for IC50 on PDE7B relative to PDE7A: in vitro enzyme assays, PDE7B vs PDE7A
PDE7B, sequence (Q9NP56 whole entry, species assumed): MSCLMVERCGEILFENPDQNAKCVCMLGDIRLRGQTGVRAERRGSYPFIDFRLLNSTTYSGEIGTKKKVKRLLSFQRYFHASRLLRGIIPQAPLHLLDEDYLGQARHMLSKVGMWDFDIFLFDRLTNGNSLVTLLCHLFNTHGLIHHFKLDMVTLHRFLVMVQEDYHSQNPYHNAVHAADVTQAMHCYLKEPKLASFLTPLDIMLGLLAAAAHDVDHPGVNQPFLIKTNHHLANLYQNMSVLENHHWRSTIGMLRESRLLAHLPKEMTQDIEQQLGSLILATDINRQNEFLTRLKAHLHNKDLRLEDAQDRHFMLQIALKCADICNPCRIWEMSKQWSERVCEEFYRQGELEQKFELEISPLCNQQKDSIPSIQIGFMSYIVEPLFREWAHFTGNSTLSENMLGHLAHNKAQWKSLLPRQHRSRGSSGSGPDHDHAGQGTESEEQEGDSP
Outline: as §1

human PDE7B1 = human PDE7B1 (Homo sapiens, UniProt Q9NP56); assay: Fission yeast 5FOA growth assay, PDE7B-expressing strain; assay type: cell-based; settings: range of concentrations, 48 hours, OD600
human PDE7B1, sequence (Q9NP56 whole entry): as the sequence (Q9NP56 whole entry, species assumed) above
Outline: (§2)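 5FOA growth assays, run as in the PDE7A screen, used fission yeast strains expressing human PDE4A1, PDE4B2, PDE4D3 or PDE7B1 from the cgs2 locus. Compound was added over a concentration range, with DMSO kept below 0.2%. Cultures grew 48 h at 30°C. OD600 is the mean of four wells.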

[1] = test system: TNFα release by LPS-treated U937 cells; assay: TNFα release assay in PMA-activated, LPS-treated U937 cells; assay type: cell-based, human; settings: for TNFα release, combined with rolipram, 3 hours LPS / TNFα release, combined with rolipram, 20 hours LPS: 10μM each, compared to rolipram alone
Outline: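 U937 cells at 10^6 cells/ml in RPMI 1640 with 10% FBS were primed 17 hr with 300 ng/ml PMA. Aliquots of […] were diluted with equal medium and given 10 μM compound, alone or with rolipram, for 1 hr; vehicle was ethanol with <0.1% DMSO. LPS (25 μg/ml) followed, and supernatant TNFα was measured by ELISA at 3 or 20 h. Values are % of vehicle, 2–6 independent experiments, paired one-tailed t-test.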

human PDE4A1 = human PDE4A1 (Homo sapiens, UniProt P27815); assay: Fission yeast 5FOA growth assay, PDE4A1-expressing strain; assay type: cell-based; settings: dose response, 48 hours
human PDE4A1, sequence (P27815 1-647 isoform P27815-4): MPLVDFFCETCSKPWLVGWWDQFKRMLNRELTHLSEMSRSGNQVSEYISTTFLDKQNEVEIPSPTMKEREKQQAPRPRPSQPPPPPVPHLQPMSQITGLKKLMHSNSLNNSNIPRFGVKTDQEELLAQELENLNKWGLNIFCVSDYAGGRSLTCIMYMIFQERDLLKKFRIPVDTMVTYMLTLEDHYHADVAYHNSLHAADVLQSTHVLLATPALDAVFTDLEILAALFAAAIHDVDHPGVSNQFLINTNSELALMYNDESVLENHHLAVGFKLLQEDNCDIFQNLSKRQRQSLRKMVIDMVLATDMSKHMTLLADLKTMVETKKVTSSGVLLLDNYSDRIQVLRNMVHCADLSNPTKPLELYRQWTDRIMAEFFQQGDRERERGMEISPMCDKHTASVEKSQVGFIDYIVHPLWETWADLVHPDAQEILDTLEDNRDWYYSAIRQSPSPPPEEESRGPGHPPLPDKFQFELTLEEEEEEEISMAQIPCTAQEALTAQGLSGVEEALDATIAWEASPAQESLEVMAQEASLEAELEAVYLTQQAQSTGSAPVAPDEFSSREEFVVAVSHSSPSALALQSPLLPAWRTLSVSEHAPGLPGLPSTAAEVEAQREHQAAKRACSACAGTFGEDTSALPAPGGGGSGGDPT
Outline: as §2

human PDE4B2 = human PDE4B2 (Homo sapiens, UniProt Q07343); assay: Fission yeast 5FOA growth assay, PDE4B2-expressing strain; assay type: cell-based; settings: dose response, 48 hours
Outline: as §2

human PDE4D3 = human PDE4D3 (Homo sapiens, UniProt Q08499); assay: Fission yeast 5FOA growth assay, PDE4D3-expressing strain; assay type: cell-based; settings: dose response, 48 hours
Outline: as §2

mouse PDE4A1 = target: T1, mouse PDE4A1 (Mus musculus, UniProt O89084); assay: Fission yeast HTS, mouse PDE4A1-expressing strain; assay type: cell-based; settings: 20μM
T1 sequence (O89084 1-610 isoform O89084-2): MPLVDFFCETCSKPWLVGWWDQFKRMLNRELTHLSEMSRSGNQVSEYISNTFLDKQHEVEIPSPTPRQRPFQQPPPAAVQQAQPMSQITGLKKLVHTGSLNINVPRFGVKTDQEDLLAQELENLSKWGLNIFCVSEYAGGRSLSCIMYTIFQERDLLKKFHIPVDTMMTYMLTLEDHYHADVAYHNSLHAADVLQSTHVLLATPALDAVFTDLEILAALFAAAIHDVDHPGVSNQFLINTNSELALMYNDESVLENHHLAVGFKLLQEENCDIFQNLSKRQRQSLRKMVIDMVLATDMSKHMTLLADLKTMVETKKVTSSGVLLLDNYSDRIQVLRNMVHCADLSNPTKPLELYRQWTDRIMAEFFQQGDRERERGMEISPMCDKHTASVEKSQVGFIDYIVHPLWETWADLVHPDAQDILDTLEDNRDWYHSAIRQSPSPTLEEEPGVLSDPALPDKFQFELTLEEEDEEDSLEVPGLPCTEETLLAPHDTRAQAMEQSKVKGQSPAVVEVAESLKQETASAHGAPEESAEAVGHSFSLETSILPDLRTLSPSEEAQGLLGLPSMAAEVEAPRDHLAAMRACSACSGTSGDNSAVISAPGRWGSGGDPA

PDE1B = PDE1B (Homo sapiens, UniProt Q01064); assay: Fission yeast 5FOA growth assay, PDE1B-expressing strain; assay type: cell-based; settings: data not shown
PDE1B, sequence (Q01064 whole entry, species assumed): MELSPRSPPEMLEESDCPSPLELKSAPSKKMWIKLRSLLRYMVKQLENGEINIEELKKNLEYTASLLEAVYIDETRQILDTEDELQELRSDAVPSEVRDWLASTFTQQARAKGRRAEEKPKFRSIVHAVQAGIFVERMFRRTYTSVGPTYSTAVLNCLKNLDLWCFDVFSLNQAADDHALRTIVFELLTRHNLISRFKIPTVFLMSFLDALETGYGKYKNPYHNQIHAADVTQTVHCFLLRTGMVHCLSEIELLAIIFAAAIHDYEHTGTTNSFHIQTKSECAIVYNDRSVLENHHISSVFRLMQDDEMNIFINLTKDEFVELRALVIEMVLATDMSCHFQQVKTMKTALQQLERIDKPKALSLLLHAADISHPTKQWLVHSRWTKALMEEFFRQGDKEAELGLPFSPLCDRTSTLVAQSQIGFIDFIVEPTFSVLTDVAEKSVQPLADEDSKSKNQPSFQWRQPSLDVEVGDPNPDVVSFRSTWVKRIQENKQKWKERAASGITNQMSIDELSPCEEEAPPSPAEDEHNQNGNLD
Outline: (§3)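 Fission yeast 5FOA growth assays used strains each expressing one mammalian PDE, read as OD600. For cGMP-specific PDEs, strains lacked adenylate cyclase and the 5FOA medium contained 30μM to 1mM cGMP.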

PDE1C = PDE1C (Homo sapiens, UniProt Q14123); assay: Fission yeast 5FOA growth assay, PDE1C-expressing strain; assay type: cell-based; settings: data not shown
Outline: as §3

PDE2A = PDE2A (Homo sapiens, UniProt O00408); assay: Fission yeast 5FOA growth assay, PDE2A-expressing strain; assay type: cell-based; settings: data not shown
PDE2A, sequence (O00408 whole entry, species assumed): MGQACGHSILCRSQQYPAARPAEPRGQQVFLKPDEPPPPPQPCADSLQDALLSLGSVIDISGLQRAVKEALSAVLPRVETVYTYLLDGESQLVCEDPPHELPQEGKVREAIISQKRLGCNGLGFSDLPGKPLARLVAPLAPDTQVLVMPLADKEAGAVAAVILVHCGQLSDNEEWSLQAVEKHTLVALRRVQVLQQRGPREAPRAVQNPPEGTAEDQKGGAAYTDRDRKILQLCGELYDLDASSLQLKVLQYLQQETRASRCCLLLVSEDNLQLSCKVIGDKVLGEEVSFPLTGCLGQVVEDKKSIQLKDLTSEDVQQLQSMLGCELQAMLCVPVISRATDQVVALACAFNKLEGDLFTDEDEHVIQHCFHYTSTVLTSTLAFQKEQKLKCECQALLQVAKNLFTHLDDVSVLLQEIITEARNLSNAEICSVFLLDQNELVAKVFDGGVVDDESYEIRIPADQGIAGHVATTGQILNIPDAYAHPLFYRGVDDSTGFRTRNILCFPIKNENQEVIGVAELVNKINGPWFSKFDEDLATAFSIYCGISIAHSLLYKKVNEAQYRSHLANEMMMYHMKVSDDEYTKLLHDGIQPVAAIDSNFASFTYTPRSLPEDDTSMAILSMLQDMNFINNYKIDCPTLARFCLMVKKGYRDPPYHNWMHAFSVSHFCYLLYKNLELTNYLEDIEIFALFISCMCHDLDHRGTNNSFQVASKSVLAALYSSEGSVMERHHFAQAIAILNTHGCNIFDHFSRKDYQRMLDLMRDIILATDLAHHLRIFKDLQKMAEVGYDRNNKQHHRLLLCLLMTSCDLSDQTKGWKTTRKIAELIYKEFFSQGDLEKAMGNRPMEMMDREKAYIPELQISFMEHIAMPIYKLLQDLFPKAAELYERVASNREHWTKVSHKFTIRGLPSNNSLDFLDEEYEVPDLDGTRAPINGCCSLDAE
Outline: as §3

PDE3B = PDE3B (Homo sapiens, UniProt Q13370); assay: Fission yeast 5FOA growth assay, PDE3B-expressing strain; assay type: cell-based; settings: data not shown
Outline: as §3

PDE5A = PDE5A (Homo sapiens, UniProt O76074); assay: Fission yeast 5FOA growth assay, PDE5A-expressing strain; assay type: cell-based; settings: data not shown
Outline: as §3

PDE8A = PDE8A (Homo sapiens, UniProt O60658); assay: Fission yeast 5FOA growth assay, PDE8A-expressing strain; assay type: cell-based; settings: data not shown
Outline: as §3

PDE9A = PDE9A (Homo sapiens, UniProt O76083); assay: Fission yeast 5FOA growth assay, PDE9A-expressing strain; assay type: cell-based; settings: data not shown
Outline: as §3

PDE11A = PDE11A (Homo sapiens, UniProt Q9HCR9); assay: Fission yeast 5FOA growth assay, PDE11A-expressing strain; assay type: cell-based; settings: data not shown
PDE11A, sequence (Q9HCR9 whole entry, species assumed): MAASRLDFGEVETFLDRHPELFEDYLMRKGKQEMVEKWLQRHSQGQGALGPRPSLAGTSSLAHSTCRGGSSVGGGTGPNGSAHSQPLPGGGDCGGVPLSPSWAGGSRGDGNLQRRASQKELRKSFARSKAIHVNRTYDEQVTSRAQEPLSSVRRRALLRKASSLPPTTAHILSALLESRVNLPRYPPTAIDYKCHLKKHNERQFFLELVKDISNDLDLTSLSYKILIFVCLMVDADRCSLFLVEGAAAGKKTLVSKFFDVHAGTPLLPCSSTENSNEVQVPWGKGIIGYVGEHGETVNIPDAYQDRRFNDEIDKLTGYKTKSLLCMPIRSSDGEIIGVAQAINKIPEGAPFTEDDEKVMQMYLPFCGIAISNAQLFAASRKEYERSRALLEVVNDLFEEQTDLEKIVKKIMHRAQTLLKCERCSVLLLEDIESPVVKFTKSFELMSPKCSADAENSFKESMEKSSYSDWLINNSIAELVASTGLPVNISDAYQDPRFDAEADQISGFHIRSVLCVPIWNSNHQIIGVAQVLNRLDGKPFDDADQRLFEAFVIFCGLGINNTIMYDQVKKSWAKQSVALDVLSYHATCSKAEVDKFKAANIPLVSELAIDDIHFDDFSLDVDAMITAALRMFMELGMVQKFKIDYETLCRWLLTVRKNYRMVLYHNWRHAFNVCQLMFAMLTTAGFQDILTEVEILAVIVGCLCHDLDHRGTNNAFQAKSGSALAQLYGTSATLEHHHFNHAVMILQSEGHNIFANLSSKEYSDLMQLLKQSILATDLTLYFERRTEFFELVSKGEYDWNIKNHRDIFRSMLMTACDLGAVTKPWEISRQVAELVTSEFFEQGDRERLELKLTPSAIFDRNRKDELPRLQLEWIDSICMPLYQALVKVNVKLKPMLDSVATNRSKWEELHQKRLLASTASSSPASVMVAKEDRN
Outline: as §3

PDE10A = assay: Fission yeast 5FOA growth assay, PDE10A-expressing strain; assay type: cell-based; settings: 40μM compound, data not shown
Outline: as §3

[2] = target: PDE4D catalytic domain (residues 86-413 of PDE4D2) (Homo sapiens, UniProt Q08499); assay: In vitro enzyme assay, PDE4D catalytic domain; assay type: biochemical
PDE4D catalytic domain (residues 86-413 of PDE4D2), sequence (Q08499 388-715): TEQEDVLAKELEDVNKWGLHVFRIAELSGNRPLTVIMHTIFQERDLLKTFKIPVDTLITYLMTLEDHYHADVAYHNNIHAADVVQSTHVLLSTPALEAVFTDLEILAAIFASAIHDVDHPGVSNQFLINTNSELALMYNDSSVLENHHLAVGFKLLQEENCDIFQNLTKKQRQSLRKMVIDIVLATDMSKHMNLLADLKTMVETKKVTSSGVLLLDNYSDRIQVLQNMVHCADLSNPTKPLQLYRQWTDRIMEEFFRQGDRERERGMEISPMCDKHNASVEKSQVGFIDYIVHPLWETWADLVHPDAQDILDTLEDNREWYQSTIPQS
Outline: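 PDE4D catalytic domain (PDE4D2 residues 86-413) was expressed in and purified from E. coli and tested in the 3H-cAMP hydrolysis assay with Ba(OH)2 precipitation. Enzyme was at 16 nM with 25 nM test compound across varying cAMP concentrations. A separate panel used 2μM compound against PDE4A, PDE4B and PDE4D catalytic domains.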

[3] = target: full-length PDE4D2 (residues 1-507) (Homo sapiens, UniProt Q08499); assay: In vitro enzyme assay, full-length PDE4D2; assay type: biochemical; settings: data not shown
full-length PDE4D2 (residues 1-507), sequence (Q08499 303-809): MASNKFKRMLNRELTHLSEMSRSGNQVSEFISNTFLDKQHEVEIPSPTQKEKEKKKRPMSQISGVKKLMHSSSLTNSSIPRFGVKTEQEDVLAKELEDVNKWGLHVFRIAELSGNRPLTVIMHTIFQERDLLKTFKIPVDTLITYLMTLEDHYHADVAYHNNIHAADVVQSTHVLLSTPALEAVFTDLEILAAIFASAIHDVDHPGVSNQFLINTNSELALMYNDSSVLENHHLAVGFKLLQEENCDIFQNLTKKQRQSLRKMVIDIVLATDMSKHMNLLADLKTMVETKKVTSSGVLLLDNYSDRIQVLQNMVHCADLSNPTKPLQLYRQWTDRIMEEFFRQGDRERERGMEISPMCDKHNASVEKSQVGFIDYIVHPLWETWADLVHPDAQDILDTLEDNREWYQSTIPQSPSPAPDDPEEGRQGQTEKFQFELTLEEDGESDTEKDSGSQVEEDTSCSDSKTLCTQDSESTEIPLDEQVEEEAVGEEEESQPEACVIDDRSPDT

[4] = 10μM, 1 hr pretreatment, vs vehicle-treated control

In the case of `CC(=O)O[C@@H]1CC[C@@]2(C)[C@@H](CC[C@@H]3[C@@H]2CC[C@]2(C)C(=O)CC[C@@H]32)C1` [androsterone acetate], the “average OD600 in PDE7A HTS” value (human PDE7A1) was > 0.821.
`Cc1ccc([N+](=O)[O-])cc1S(=O)(=O)N(C)C` [BRL50481, 3-(N,N-dimethylsulfonamido)-4-methyl-nitrobenzene, reference compound] was tested, and the pIC50 (PDE7A; read-out: IC50 against PDE7A, in vitro enzyme assay) was ~6.82, the “IC50 on PDE7B relative to PDE7A” value (PDE7B) was 80 fold and the “stimulation of 5FOA-resistant growth, PDE7A-expressing strain” value (human PDE7A1) was “most effective compound for stimulation of 5FOA-resistant growth”. The “stimulation of 5FOA-resistant growth, PDE7B-expressing strain” value (human PDE7B1) was “rather poor inhibitor of PDE7B, equal to BC11 and BC39, and far less effective than BC30”, the “TNFα release, combined with rolipram, 3 hours LPS” value [1] was “modestly enhances the rolipram-mediated reduction of TNFα release” and the “TNFα release, combined with rolipram, 20 hours LPS” value [1] was “modestly enhances the rolipram-mediated reduction of TNFα release”.
With `COc1ccc(C2CNC(=O)C2)cc1OC1CCCC1` (centres unmarked) [rolipram, reference compound] the “TNFα release, compound alone, 20 hours LPS” value [1, 4] was “significant reduction in TNFα release”.
For `N#Cc1sc2sc(C#N)c(-c3ccco3)c2c1N` [BC30, 3-amino-4-(2-furyl) thieno[2,3-b]thiophene-2,5-dicarbonitrile], the pIC50 (PDE7A) was 5.96, the pIC50 (PDE7B) was 5.43 and the “effect on Km of PDE7B” value (PDE7B; data not shown) was “appears to increase the Km of PDE7B”. For the same molecule, the “IC50 on PDE7B relative to PDE7A” value (PDE7B) was “four-fold lower IC50 on PDE7A than PDE7B”, the “PDE7A inhibition upon rescreening” value (human PDE7A1; 2μM, data not shown) was “one of the most effective PDE7A inhibitors” and the “rank of Composite Z score in PDE7A HTS” value (human PDE7A1; 20μM screen, 48,176 compounds) was 40. For the same molecule, the “stimulation of 5FOA-resistant growth, PDE7A-expressing strain” value (human PDE7A1) was “very potent at low micromolar concentrations”, the “stimulation of 5FOA-resistant growth, PDE7B-expressing strain” value (human PDE7B1) was “the best inhibitor of PDE7B” and the “effect on 5FOA growth, human PDE4A1 strain” value (human PDE4A1) was “no effect on the growth”. The “effect on 5FOA growth, human PDE4B2 strain” value (human PDE4B2) was “no effect on the growth”, the “effect on 5FOA growth, human PDE4D3 strain” value (human PDE4D3) was “no effect on the growth” and the “activity in HTS, mouse PDE4A1 strain” value (mouse PDE4A1) was “very weak activity”. For the same molecule, the “effect on 5FOA growth, PDE1B strain” value (PDE1B) was “no effect on growth”, the “effect on 5FOA growth, PDE1C strain” value (PDE1C) was “no effect on growth” and the “effect on 5FOA growth, PDE2A strain” value (PDE2A) was “no effect on growth”. The “effect on 5FOA growth, PDE3B strain” value (PDE3B) was “no effect on growth”, the “effect on 5FOA growth, PDE5A strain” value (PDE5A) was “no effect on growth” and the “effect on 5FOA growth, PDE8A strain” value (PDE8A) was “no effect on growth”. For the same molecule, the “effect on 5FOA growth, PDE9A strain” value (PDE9A) was “no effect on growth”, the “effect on 5FOA growth, PDE11A strain” value (PDE11A) was “no effect on growth” and the “OD600 of PDE10A-expressing strain” value (PDE10A) was 0.53. The “effect on Vmax of PDE4D catalytic domain” value ([2]; 25 nM compound, varying cAMP) was “doubling the Vmax”, the “effect on cAMP hydrolysis by PDE4D catalytic domain” value ([2]; 2μM compound, data not shown) was “significantly stimulate cAMP hydrolysis” and the “concentration producing the maximum increase in PDE4D catalytic domain activity” value ([2]; enzyme concentration 16 nM) was 25 nM. For the same molecule, the “effect on activity of full-length PDE4D2” value [3] was “neither BC30 nor the other compounds that stimulate the catalytic domain of PDE4D affect the activity of the full-length PDE4D2”, the “TNFα release, combined with rolipram, 3 hours LPS” value [1] was “dramatic reduction of TNFα release” and the “TNFα release, combined with rolipram, 20 hours LPS” value [1] was “dramatic reduction of TNFα release”. For the same molecule, the “TNFα release, compound alone, 3 hours LPS” value [1, 4] was “significant reduction in TNFα release” and the “TNFα release, compound alone, 20 hours LPS” value [1, 4] was “significant reduction in TNFα release”.
With `C[C@]12CCC(=O)C=C1C=C[C@@H]1[C@@H]2CC[C@@]2(C)[C@H]1CC[C@@]21CCC(=O)O1` [canrenone, reference compound] the “average OD600 in PDE7A HTS” value (human PDE7A1) was > 0.821.
